# Reference: publication PMC9524580 (Neuropharmacology, 2022)
# “Also recorded” adds a separate entry of the source.
# Tests used:
# [1] = inferred from use as biomarker of coffee consumption; ref Bresciani et al., 2020; cited from earlier work
# α3β2 nAChR = α3β2 nAChR (Homo sapiens, UniProt P17787+P32297); type: cell-based; conditions: 100 μM n-MP co-applied with 100 μM ACh
# How it was run: (§1)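 Xenopus oocytes were injected with human α3 plus β2 or β4 subunit RNA at alpha:beta ratios of 1:5 or 5:1. Two-electrode voltage clamp at −60 mV, 24 °C, with Ringer's (pH 7.2, 1 μM atropine) at 4 ml/min.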
# [2] = biological target: low sensitivity (LS) α4(3)β2(2) nAChR (Homo sapiens, UniProt P17787+P43681); assay: Two-electrode voltage clamp of Xenopus oocytes expressing LS α4β2 nAChR; type: cell-based; conditions: for Effect on ACh-evoked peak-current responses of LS α4β2 receptors: 100 μM compound co-applied with control ACh (100 μM)
# low sensitivity (LS) α4(3)β2(2) nAChR, sequence (P17787 26-502): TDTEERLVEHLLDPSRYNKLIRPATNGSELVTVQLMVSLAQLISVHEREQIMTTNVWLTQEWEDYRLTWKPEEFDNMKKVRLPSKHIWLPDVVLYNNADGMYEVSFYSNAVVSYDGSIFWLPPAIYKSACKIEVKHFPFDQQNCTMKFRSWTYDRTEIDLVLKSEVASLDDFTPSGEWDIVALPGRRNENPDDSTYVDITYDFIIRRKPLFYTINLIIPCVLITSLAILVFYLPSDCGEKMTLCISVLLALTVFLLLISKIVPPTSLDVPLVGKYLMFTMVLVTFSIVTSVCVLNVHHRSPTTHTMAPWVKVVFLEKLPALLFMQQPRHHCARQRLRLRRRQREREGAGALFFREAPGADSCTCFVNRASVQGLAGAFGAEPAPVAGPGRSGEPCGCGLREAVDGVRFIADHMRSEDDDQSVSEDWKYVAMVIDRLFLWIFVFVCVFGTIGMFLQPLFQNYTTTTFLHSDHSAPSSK
# low sensitivity (LS) α4(3)β2(2) nAChR, sequence (P43681 29-627 limits assumed): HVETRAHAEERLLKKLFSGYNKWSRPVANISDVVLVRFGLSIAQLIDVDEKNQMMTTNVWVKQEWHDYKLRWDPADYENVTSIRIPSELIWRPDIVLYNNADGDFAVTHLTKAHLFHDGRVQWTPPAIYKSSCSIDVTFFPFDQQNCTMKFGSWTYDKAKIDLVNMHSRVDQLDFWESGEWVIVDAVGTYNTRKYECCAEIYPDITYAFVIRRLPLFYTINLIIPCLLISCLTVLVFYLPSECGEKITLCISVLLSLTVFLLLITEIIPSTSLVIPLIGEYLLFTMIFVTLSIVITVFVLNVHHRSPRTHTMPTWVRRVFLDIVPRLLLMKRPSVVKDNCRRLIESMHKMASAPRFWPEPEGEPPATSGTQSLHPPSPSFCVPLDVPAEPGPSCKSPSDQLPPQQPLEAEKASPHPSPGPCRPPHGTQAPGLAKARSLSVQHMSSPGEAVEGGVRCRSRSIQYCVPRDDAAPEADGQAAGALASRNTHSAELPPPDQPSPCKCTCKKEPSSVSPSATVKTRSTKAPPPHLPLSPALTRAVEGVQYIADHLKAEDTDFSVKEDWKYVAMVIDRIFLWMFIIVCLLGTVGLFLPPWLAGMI
# low sensitivity (LS) α4(3)β2(2) nAChR, sequence (P43681 29-627 limits assumed): as above
# α3β4 nAChR = α3β4 nAChR (Homo sapiens, UniProt P30926+P32297); type: cell-based; conditions: 100 μM n-MP co-applied with 100 μM ACh; alpha:beta RNA 5:1 or 1:5 (either set)
# α3β4 nAChR, sequence (P32297 32-505): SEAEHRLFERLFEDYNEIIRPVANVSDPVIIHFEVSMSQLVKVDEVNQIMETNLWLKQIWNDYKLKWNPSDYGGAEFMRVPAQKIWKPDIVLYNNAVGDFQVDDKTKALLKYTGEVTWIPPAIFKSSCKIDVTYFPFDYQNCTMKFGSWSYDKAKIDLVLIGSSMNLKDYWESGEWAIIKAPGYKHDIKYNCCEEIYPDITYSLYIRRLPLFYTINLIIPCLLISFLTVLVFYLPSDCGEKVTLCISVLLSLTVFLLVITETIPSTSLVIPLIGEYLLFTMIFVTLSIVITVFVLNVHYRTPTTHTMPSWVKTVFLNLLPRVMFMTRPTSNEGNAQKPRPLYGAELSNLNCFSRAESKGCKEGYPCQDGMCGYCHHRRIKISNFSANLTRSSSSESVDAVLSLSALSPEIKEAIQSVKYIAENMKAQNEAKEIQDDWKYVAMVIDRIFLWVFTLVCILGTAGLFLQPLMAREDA
# α3β4 nAChR, sequence (P30926 22-498): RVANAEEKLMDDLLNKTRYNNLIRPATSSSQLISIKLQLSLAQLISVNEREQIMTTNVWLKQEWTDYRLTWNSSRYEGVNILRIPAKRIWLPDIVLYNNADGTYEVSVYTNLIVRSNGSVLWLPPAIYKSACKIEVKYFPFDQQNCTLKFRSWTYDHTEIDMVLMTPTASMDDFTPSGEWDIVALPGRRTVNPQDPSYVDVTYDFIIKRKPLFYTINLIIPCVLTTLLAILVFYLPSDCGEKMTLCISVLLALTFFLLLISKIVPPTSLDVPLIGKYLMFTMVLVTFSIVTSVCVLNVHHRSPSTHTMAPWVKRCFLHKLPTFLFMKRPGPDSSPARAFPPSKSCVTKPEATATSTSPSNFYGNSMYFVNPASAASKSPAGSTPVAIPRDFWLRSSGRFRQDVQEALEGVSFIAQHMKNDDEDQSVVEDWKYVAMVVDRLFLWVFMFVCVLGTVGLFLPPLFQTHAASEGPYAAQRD
# How it was run: as §1
# human α7 nAChR = human α7 nAChR (Homo sapiens, UniProt P36544); assay: Two-electrode voltage clamp of Xenopus oocytes expressing α7 nAChR; type: cell-based; conditions: for α7 net-charge response to compound co-applied with PNU-120596: 100 μM compound + 10 μM PNU-120596, compared to PNU-120596 alone or ACh control
# human α7 nAChR, sequence (P36544 23-502): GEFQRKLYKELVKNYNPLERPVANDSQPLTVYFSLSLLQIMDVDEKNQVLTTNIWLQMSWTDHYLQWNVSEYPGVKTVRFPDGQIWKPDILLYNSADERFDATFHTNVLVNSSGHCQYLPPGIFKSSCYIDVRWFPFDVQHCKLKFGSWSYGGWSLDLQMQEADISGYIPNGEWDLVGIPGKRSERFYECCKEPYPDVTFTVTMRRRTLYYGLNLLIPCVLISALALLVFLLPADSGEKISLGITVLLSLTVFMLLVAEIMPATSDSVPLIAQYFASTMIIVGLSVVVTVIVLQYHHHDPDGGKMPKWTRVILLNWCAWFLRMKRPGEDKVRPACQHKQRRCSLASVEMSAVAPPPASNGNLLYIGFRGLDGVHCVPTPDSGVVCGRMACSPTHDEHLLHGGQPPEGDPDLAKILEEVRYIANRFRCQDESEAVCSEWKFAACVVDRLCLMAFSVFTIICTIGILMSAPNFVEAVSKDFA
# How it was run: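 Human α7 clone co-injected with human RIC3 in Xenopus oocytes. Oocytes were clamped at −60 mV at 24 °C and perfused at 2 ml/min with Ringer's (115 mM NaCl, 2.5 mM KCl, 1.8 mM CaCl2, 10 mM HEPES, 1 μM atropine, pH 7.2). […] Compound was 100 μM, alone or with 10 μM PAM; n = 6–8 oocytes; ANOVA.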
# β3α4β2α6β2 nAChR = β3α4β2α6β2 nAChR (Homo sapiens, UniProt P17787+P43681+Q05901+Q15825); type: cell-based; conditions: 100 μM n-MP co-applied with 30 μM ACh
# β3α4β2α6β2 nAChR, sequence (Q05901 25-458 limits assumed): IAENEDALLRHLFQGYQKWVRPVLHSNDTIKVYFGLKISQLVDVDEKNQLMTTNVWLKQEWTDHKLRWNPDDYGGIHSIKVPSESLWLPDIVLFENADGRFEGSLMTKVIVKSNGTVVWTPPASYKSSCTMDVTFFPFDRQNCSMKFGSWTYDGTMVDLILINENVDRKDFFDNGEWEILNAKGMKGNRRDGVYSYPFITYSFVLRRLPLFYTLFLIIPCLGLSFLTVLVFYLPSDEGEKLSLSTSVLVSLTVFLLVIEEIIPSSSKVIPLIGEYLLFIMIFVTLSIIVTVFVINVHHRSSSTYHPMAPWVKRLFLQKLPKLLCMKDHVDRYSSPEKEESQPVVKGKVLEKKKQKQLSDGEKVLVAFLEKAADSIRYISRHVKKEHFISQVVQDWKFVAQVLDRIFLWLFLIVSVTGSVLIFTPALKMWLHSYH
# β3α4β2α6β2 nAChR, sequence (P43681 29-627 limits assumed): as the sequence (P43681 29-627 limits assumed) above
# β3α4β2α6β2 nAChR, sequence (P17787 26-502): as the sequence (P17787 26-502) above
# β3α4β2α6β2 nAChR, sequence (Q15825 26-494): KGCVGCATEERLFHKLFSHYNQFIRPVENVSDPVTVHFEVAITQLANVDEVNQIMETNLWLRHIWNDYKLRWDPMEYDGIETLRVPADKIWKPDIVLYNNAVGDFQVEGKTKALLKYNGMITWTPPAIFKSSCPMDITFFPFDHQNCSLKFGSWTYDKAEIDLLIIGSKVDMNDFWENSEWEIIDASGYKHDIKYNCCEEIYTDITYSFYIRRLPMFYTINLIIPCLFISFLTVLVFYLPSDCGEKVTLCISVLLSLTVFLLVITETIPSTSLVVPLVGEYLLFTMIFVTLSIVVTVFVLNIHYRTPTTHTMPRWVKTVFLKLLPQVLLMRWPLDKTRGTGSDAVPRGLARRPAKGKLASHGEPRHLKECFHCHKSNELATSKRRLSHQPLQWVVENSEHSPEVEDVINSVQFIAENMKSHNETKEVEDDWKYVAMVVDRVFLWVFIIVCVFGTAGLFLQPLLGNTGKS
# β3α4β2α6β2 nAChR, sequence (P17787 26-502): as the sequence (P17787 26-502) above
# How it was run: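 Oocytes from female Xenopus laevis expressed human β3α4β2α6β2 from a linked-subunit concatamer. Two-electrode voltage clamp at −60 mV and 24 °C. Bath perfusion at 4 ml/min with Ringer's (115 mM NaCl, 2.5 mM KCl, 1.8 mM CaCl2, 10 mM HEPES, 1 μM atropine, pH 7.2). […] Responses were relative to the mean of the two controls; n = 6, mean ± S.D.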
# [3] = biological target: high sensitivity (HS) α4(2)β2(3) nAChR (Homo sapiens, UniProt P17787+P43681); type: cell-based; conditions: for Effect on ACh-evoked peak-current responses of HS α4β2 receptors: 100 μM compound co-applied with control ACh (10 μM)
# high sensitivity (HS) α4(2)β2(3) nAChR, sequence (P17787 26-502): as above
# high sensitivity (HS) α4(2)β2(3) nAChR, sequence (P43681 29-627 limits assumed): as the sequence (P43681 29-627 limits assumed) above
# high sensitivity (HS) α4(2)β2(3) nAChR, sequence (P17787 26-502): as the sequence (P17787 26-502) above
# α4(2)β2(2)α5 nAChR = α4(2)β2(2)α5 nAChR (Homo sapiens, UniProt P17787+P30532+P43681); assay: Two-electrode voltage clamp of Xenopus oocytes expressing α4β2α5 nAChR; type: cell-based; conditions: 100 μM n-MP co-applied with 10 μM ACh
# α4(2)β2(2)α5 nAChR, sequence (P17787 26-502): as above
# α4(2)β2(2)α5 nAChR, sequence (P43681 29-627 limits assumed): as the sequence (P43681 29-627 limits assumed) above
# α4(2)β2(2)α5 nAChR, sequence (P30532 23-468): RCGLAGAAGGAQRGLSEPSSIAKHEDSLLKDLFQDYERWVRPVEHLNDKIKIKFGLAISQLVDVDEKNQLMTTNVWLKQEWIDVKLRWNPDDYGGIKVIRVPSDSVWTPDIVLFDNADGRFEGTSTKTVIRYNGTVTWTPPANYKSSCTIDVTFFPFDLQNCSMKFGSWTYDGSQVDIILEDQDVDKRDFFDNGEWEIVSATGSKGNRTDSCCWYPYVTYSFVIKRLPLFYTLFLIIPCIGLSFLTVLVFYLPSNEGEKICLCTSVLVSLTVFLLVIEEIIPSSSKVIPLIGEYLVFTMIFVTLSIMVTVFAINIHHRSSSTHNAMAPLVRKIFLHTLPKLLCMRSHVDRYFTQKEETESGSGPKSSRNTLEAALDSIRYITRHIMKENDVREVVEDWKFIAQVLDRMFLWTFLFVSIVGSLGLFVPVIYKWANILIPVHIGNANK
# How it was run: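 Human α4(2)β2(2)α5 receptors expressed in Xenopus laevis oocytes. Voltage-clamped at −60 mV and room temperature (24 °C), perfused at 4 ml/min with atropine-containing Ringer's, pH 7.2. […] At least five oocytes; mean ± S.D.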
# α3β2 nAChR, sequence (P32297 32-505): as the sequence (P32297 32-505) above
# α3β2 nAChR, sequence (P17787 26-502): as the sequence (P17787 26-502) above
smiles,measurement,setting,value
"C[n+]1ccccc1 [n-MP, 1-methylpyridinium]",Bioavailability,[1],good bioavailability
same,Effect on ACh responses of α3β2 receptors with high levels of β2,α3β2 nAChR; alpha:beta RNA 1:5,no effect
same,Effect on ACh responses of α3β2 receptors with high levels of α3,α3β2 nAChR; alpha:beta RNA 5:1,significant potentiation
same,Effect on ACh-evoked peak-current responses of LS α4β2 receptors,[2],increasing the responses of LS receptors
same,Mode of action on LS α4β2 receptors,"[2]; 100 μM n-MP, 10 to 100 μM ACh",working as a PAM at those intermediate concentrations
same,LS α4β2 ACh responses after n-MP washout,[2]; 300 μM n-MP bath application,significant increases
same,"Imax of ACh, From Figure 7","[2]; LS, ACh co-applied with 100 μM n-MP, relative to 100 μM ACh control",1.824 ± 0.062
same,Effect of bath-applied n-MP on LS α4β2 ACh responses,"[2]; varying bath concentrations, periodic 100 μM ACh applications",small concentration-dependent increase
same,Effect on ACh responses of α3β4 receptors,α3β4 nAChR,no effect
same,α7 net-charge response to compound co-applied with PNU-120596,human α7 nAChR,PAM-dependent responses
same,Effect on ACh responses of α6-containing receptors,β3α4β2α6β2 nAChR,no significant effect
same,Effect on ACh-evoked peak-current responses of HS α4β2 receptors,[3],decreasing the responses of HS receptors; also recorded: decreasing those of HS receptors
same,Mode of action on HS α4β2 ACh-evoked responses,"[3]; 100 μM n-MP, ACh competition experiment",competitive antagonist
same,Effect of bath-applied n-MP on HS α4β2 ACh responses,"[3]; varying bath concentrations, periodic 10 μM ACh applications","concentration-dependent, and only partially reversible, inhibition"
same,Effect on ACh responses of α4β2α5 receptors,α4(2)β2(2)α5 nAChR,antagonist
"Cn1c(=O)c2c(ncn2C)n(C)c1=O [caffeine, reference compound]",Effect on ACh-evoked peak-current responses of LS α4β2 receptors,[2],lacks significant nAChR activity
same,α7 net-charge response to compound co-applied with PNU-120596,human α7 nAChR,lacks significant nAChR activity
same,Effect on ACh-evoked peak-current responses of HS α4β2 receptors,[3],lacks significant nAChR activity
"CC(=O)OCC[N+](C)(C)C [ACh, Acetylcholine chloride, reference compound]","Imax, From Figure 7",[2],2.327 ± 0.395
same,"Imax, From replicates, Averages ± S.D.",[2],2.290 ± 0.714
same,"Imax, From replicates, Averages ± S.D.",[3],1.535 ± 0.080
C[N+](C)(C)CCO [choline],EC50,human α7 nAChR,~200 µM
same,Net charge Imax with PNU-120596 co-application versus applied alone,human α7 nAChR; 10 μM PNU-120596,roughly 100 fold
same,α7 net-charge response to compound co-applied with PNU-120596,human α7 nAChR,greater than the initial ACh controls
"C[N+]1(C)CCCCC1 [dMP, 1,1-dimethylpiperidium]",Effect on ACh-evoked peak-current responses of LS α4β2 receptors,[2],increasing the responses of LS receptors
same,α7 net-charge response to compound co-applied with PNU-120596,human α7 nAChR,large responses
same,α7 response to compound applied alone,"human α7 nAChR; 100 μM compound, compared to 60 μM ACh control",comparable to those stimulated by the control application of 60 μM ACh
same,Effect on ACh-evoked peak-current responses of HS α4β2 receptors,[3],decreasing the responses of HS receptors; also recorded: strongly inhibited
